From ChEMBL document CHEMBL3352791, “Thioaryl naphthylmethanone oxime ether analogs as novel anticancer agents” (J Med Chem, 2014)

What was measured:
[1] = system: MDA-MB-231; assay: Antiproliferative activity against human ER-positive MDA-MB-231 cells after 24 hrs by MTT assay; format: functional, cell-based
[2] = in vitro; conditions: human, MCF10A cells versus
[3] = system: MCF7; assay: Antiproliferative activity against human ER-negative MCF7 cells after 24 hrs by MTT assay; format: functional, cell-based
[4] = system: Ishikawa; assay: Antiproliferative activity against human ER-positive Ishikawa cells after 24 hrs by MTT assay; format: functional, cell-based
[5] = system: MDA-MB-231; assay: Antiproliferative activity against human ER-positive MDA-MB-231 cells after 72 hrs by MTT assay; format: functional, cell-based; conditions: MDA-MB-231, 72 h
[6] = Safety index, ratio of IC50 for human MCF10A cells to EC50 for human ER-positive MDA-MB-231 cells; conditions: MCF10A cells versus
[7] = system: HeLa; assay: Antiproliferative activity against human HeLa cells after 24 hrs by MTT assay; format: functional, cell-based
[8] = Antiproliferative activity against human prostate, androgen receptor positive DU145 cells after 24 hrs by MTT assay; format: functional, cell-based, DU-145
[9] = system: MCF7; assay: Antiproliferative activity against human ER-negative MCF7 cells after 72 hrs by MTT assay; format: functional, cell-based; conditions: MCF7, 72 h
[10] = Cytotoxicity against human MCF10A cells after 72 hrs by MTT assay; format: ADME, cell-based; conditions: MCF-10A
[11] = Safety index, ratio of IC50 for human MCF10A cells to EC50 for human COLO205 cells; format: toxicity, cell-based, COLO 205; conditions: MCF10A cells versus COLO205 cells, read-out: Ratio IC50/EC50
How it was run: (§1)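 Safety index is the IC50 in the normal cells divided by the EC50 in the cancer cells. Both values come from MTT assays: cells in DMEM with 10% FBS, serum-starved 4 h, then exposed to compound across a 100nM-50µM dose range with 0.1% DMSO as vehicle control.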

[12] = system: HEK293; assay: Antiproliferative activity against HEK293 cells after 24 hrs by MTT assay; format: functional, cell-based; conditions: Homo sapiens, HEK293, 24 h
How it was run: (§2)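 MTT viability: cells seeded at 1×10^4 per well in DMEM with 10% FBS, left to adhere overnight, then serum-starved 4 h. Compounds were given at a range of doses, with 0.1% DMSO vehicle as control. EC50 was taken from dose-response curves spanning 100nM-50µM. Data are mean ± SEM from at least three independent experiments.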

[13] = Antiproliferative activity against human DLD1 cells after 24 hrs by MTT assay; format: functional, cell-based; conditions: DLD-1, 24 h; how it was run: as §2
[14] = Safety index, ratio of IC50 for human MCF10A cells to EC50 for human SW620 cells; format: toxicity, cell-based, SW-620; conditions: MCF10A cells versus SW620 cells, read-out: Ratio IC50/EC50; how it was run: as §1
[15] = system: SW-620; assay: Antiproliferative activity against human SW620 cells after 24 hrs by MTT assay; format: functional, cell-based; conditions: SW-620, 24 h; how it was run: as §2
[16] = Safety index, ratio of IC50 for human MCF10A cells to EC50 for human DLD1 cells; format: toxicity, cell-based, MCF-10A; conditions: MCF10A cells versus DLD1 cells, read-out: Ratio IC50/EC50; how it was run: as §1
[17] = Safety index, ratio of IC50 for human MCF10A cells to EC50 for human HCT116 cells; format: toxicity, cell-based, MCF-10A; conditions: MCF10A cells versus HCT116 cells, read-out: Ratio IC50/EC50; how it was run: as §1
[18] = Antiproliferative activity against human HCT116 cells after 24 hrs by MTT assay; format: functional, cell-based; conditions: HCT-116, 24 h; how it was run: as §2
[19] = Antiproliferative activity against human COLO205 cells after 24 hrs by MTT assay; format: functional, cell-based; conditions: COLO 205, 24 h; how it was run: as §2

Structure (SMILES)	EC50 ([1]; Homo sapiens, MDA-MB-231, 24 h)	EC50 ([3]; Homo sapiens, MCF7, 24 h)	EC50 ([4]; Homo sapiens, Ishikawa, 24 h)	EC50 ([7]; Homo sapiens, HeLa, 24 h)	EC50 ([8]; Homo sapiens, DU-145, 24 h)	other results
CSc1ccc(/C(=N\OCCN2CCCC2)c2cccc3ccccc23)cc1	5.01 µM	6.6 µM	6 µM	6.6 µM	9.5 µM	selectivity ratio [2]: 1.1; EC50 [5]: 3.8 µM; selectivity ratio [6]: 1.4; EC50 [9]: 5 µM; IC50 [10]: 5.5 µM
COc1ccc(/C(=N\OCCN2CCOCC2)c2cccc3ccccc23)cc1	25 µM	20 µM	> 50 µM	> 50 µM	> 50 µM	
CCCCN(C)CCCO/N=C(\c1ccc(SC)cc1)c1cccc2ccccc12	> 50 µM	> 50 µM	> 50 µM	8 µM	> 50 µM	
CCN(CC)CCO/N=C(\c1ccc(SC)cc1)c1cccc2ccccc12 [listing 1 of 4 here]						EC50 ([1]; mda-mb-231): > 50 µM; EC50 ([3]; mcf7): > 50 µM; EC50 ([4]; ishikawa): > 50 µM; EC50 ([7]; hela): > 50 µM; EC50 ([8]; du-145): > 50 µM
O=C(c1ccc(OCCN2CCCCC2)cc1)c1c(-c2ccc(O)cc2)sc2cc(O)ccc12 [RALOXIFENE]	30 µM	23 µM	20 µM		> 50 µM	
CCN(CC)CCO/N=C(\c1ccc(SC)cc1)c1cccc2ccccc12 [listing 2 of 4 here]						EC50 ([1]; mda-mb-231): 8.8 µM; EC50 ([3]; mcf7): 13.5 µM; EC50 ([4]; ishikawa): 25 µM; EC50 ([7]; hela): 20 µM; EC50 ([8]; du-145): 25 µM
COc1ccc(/C(=N\OCCN(C)C)c2cccc3ccccc23)cc1	> 50 µM	15 µM	> 50 µM	23 µM	> 50 µM	
CCN(CCCCO/N=C(\c1ccc(SC)cc1)c1cccc2ccccc12)Cc1ccccc1	> 50 µM	> 50 µM	> 50 µM	10 µM	> 50 µM	
CSc1ccc(/C(=N\OCCCCNCCc2ccccc2)c2cccc3ccccc23)cc1	20 µM	18 µM	> 50 µM	> 50 µM	> 50 µM	
CSc1ccc(/C(=N\OCCCN2CCCCC2)c2cccc3ccccc23)cc1	20 µM	5 µM	12 µM	6.5 µM	15 µM	selectivity ratio [2]: 2; EC50 [5]: 20 µM; selectivity ratio [6]: 0.5; EC50 [9]: 5 µM; IC50 [10]: 10 µM
CSc1ccc(/C(=N\OCCN2CCCCC2)c2cccc3ccccc23)cc1	8.8 µM	13.5 µM	10 µM	13.5 µM	10 µM	
CSc1ccc(/C(=N\OCCN(C(C)C)C(C)C)c2cccc3ccccc23)cc1	> 50 µM	> 50 µM	> 50 µM	> 50 µM	> 50 µM	
CSc1ccc(/C(=N\OCCCN(C)C)c2cccc3ccccc23)cc1	7.2 µM	8 µM	7 µM	8 µM	9.5 µM	selectivity ratio [2]: 30; EC50 [5]: 5.6 µM; selectivity ratio [6]: 5.3; EC50 [9]: 1 µM; IC50 [10]: 30 µM
CSc1ccc(/C(=N\OCCCCN2CCCCC2)c2cccc3ccccc23)cc1	18 µM	8 µM	18 µM	18 µM	7.5 µM	selectivity ratio [2]: 1.2; EC50 [5]: 18 µM; selectivity ratio [6]: 0.5; EC50 [9]: 8 µM; IC50 [10]: 10 µM
CSc1ccc(/C(=N\OCCN(C)C)c2cccc3ccccc23)cc1	12.8 µM	14 µM	9 µM	14 µM	15 µM	
CCN(CC)CCO/N=C(\c1ccc(SC)cc1)c1cccc2ccccc12 [listing 3 of 4 here]						EC50 ([1]; mda-mb-231): 14.8 µM; EC50 ([3]; mcf7): 18.5 µM; EC50 ([4]; ishikawa): 20 µM; EC50 ([8]; du-145): 20 µM
COc1ccc(/C(=N\OC(C)CN(C)C)c2cccc3ccccc23)cc1 (configuration not stated)	> 50 µM	> 50 µM	> 50 µM	> 50 µM	> 50 µM	
O=c1[nH]cc(F)c(=O)[nH]1 [FLUOROURACIL]						selectivity ratio [11]: 1.2; IC50 [12]: 48.7 µM; EC50 [13]: 16.3 µM; selectivity ratio [14]: 0.97; EC50 [15]: > 50 µM; selectivity ratio [16]: 2.98; selectivity ratio [17]: 0.97; EC50 [18]: > 50 µM; EC50 [19]: 38.1 µM

Structure (SMILES)	EC50 ([1]; Homo sapiens, MDA-MB-231, 24 h)	EC50 ([3]; Homo sapiens, MCF7, 24 h)	EC50 ([4]; Homo sapiens, Ishikawa, 24 h)	EC50 ([7]; Homo sapiens, HeLa, 24 h)	EC50 ([8]; Homo sapiens, DU-145, 24 h)	other results
CCN(CC)C(=O)CO/N=C(\c1ccc(SC)cc1)c1cccc2ccccc12	30 µM	28 µM	> 50 µM	25 µM	> 50 µM	
CCCCC(CC)CNCCCO/N=C(\c1ccc(OC)cc1)c1cccc2ccccc12 (configuration not stated)	> 50 µM	> 50 µM	> 50 µM	> 50 µM	> 50 µM	
COc1ccc(/C(=N\OCCN(C(C)C)C(C)C)c2cccc3ccccc23)cc1	> 50 µM	23 µM	> 50 µM	> 50 µM	> 50 µM	
CCOC(=O)CO/N=C(\c1ccc(SC)cc1)c1cccc2ccccc12	35 µM	30 µM	> 50 µM	18 µM	> 50 µM	
CSc1ccc(/C(=N\O)c2cccc3ccccc23)cc1	20 µM	18 µM	> 50 µM	18 µM	> 50 µM	
CCN(CC)CCO/N=C(\c1ccc(SC)cc1)c1cccc2ccccc12 [listing 4 of 4 here]						EC50 ([1]; mda-mb-231): 11.2 µM; EC50 ([3]; mcf7): 14.8 µM; EC50 ([4]; ishikawa): 15 µM; EC50 ([8]; du-145): 18.5 µM
COc1ccc(/C(=N\OCCN2CCCCC2)c2cccc3ccccc23)cc1	> 50 µM	18 µM	> 50 µM	15 µM	> 50 µM	
CCN(CC)CCO/N=C(\c1ccc(OC)cc1)c1cccc2ccccc12	> 50 µM	20 µM	> 50 µM	> 50 µM	> 50 µM	
COc1ccc(/C(=N\OCCN2CCCC2)c2cccc3ccccc23)cc1	> 50 µM	25 µM	> 50 µM	20 µM	> 50 µM	
CSc1ccc(/C(=N\OC(C)CN(C)C)c2cccc3ccccc23)cc1 (configuration not stated)	> 50 µM	> 50 µM	> 50 µM	> 50 µM	> 50 µM	
COc1ccc(/C(=N\OCCCN(C)C)c2cccc3ccccc23)cc1	> 50 µM	20.5 µM	> 50 µM	> 50 µM	> 50 µM	
COc1ccc(/C(=N\OCCN2CCCCCC2)c2cccc3ccccc23)cc1	30 µM	25 µM	> 50 µM	20.5 µM	35 µM	
CSc1ccc(/C(=N\OCCN2CCOCC2)c2cccc3ccccc23)cc1	> 50 µM	> 50 µM	> 50 µM	> 50 µM	> 50 µM	
CSc1ccc(/C(=N\OCCCN2CCC(C)CC2)c2cccc3ccccc23)cc1	20 µM	6.5 µM	> 50 µM	> 50 µM	10 µM	
CSc1ccc(/C(=N\OCCCN2CCOCC2)c2cccc3ccccc23)cc1	> 50 µM	> 50 µM	> 50 µM	> 50 µM	> 50 µM	
CSc1ccc(/C(=N\OCCCCN2CCCC2)c2cccc3ccccc23)cc1	> 50 µM	> 50 µM	> 50 µM	> 50 µM	> 50 µM	
CC/C(=C(\c1ccc(O)cc1)c1ccc(OCCN(C)C)cc1)c1ccccc1 [AFIMOXIFENE]	8 µM	8.8 µM	11.5 µM		10 µM	EC50 [5]: 7.8 µM; selectivity ratio [6]: 1.28
CSc1ccc(/C(=N\OCCN2CCCCCC2)c2cccc3ccccc23)cc1	> 50 µM	> 50 µM	> 50 µM	> 50 µM	> 50 µM	
